ChEMBL document CHEMBL1821590, “Novel dihydropyrimidines and its pyrazole derivatives: synthesis and pharmacological screening” (Eur J Med Chem, 2011)
In brackets after ≈: the same amount, converted by molar mass.

Key:
Assay type in all cases: functional
Metaphire posthuma [1] = assay: Anthelmintic activity against Pheretima posthuma assessed as time taken for parasite death at 0.5% w/v
Method in brief: (§1)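 Earthworms (Pheretima posthuma, spelled Perituma posthuma in text) exposed to test compounds at 0.1, 0.2 and 0.5% w/v. Albendazole served as standard, with an untreated control. Paralysis was recorded as the time until worms became motionless, then time to death was recorded, in minutes. Each value is the mean of three determinations with S.D.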

Candida albicans [2] = assay: Antimicrobial activity against Candida albicans at 25 ug/ml by paper disc method; settings: read-out: IZ
Method in brief: (§2)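 Paper disc method against A. niger and C. albicans, with compounds at 25, 50 and 100 µg/mL. Amphotericin-B as standard.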

Metaphire posthuma [3] = assay: Anthelmintic activity against Pheretima posthuma assessed as time taken for parasite death at 0.1% w/v; method in brief: as §1
Candida albicans [4] = assay: Antimicrobial activity against Candida albicans at 100 ug/ml by paper disc method; settings: read-out: IZ; method in brief: as §2
Aspergillus niger [5] = assay: Antimicrobial activity against Aspergillus niger at 25 ug/ml by paper disc method; settings: read-out: IZ; method in brief: as §2
Bacillus subtilis [6] = assay: Antimicrobial activity against Bacillus subtilis at 50 ug/ml by agar plate diffusion technique; settings: read-out: IZ
Method in brief: (§3)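 Agar plate diffusion against E. coli, P. aeruginosa, S. aureus and B. subtilis, with compounds at 25, 50 and 100 µg/mL. Streptomycin as standard.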

Candida albicans [7] = assay: Antimicrobial activity against Candida albicans at 50 ug/ml by paper disc method; settings: read-out: IZ; method in brief: as §2
Escherichia coli [8] = assay: Antimicrobial activity against Escherichia coli at 25 ug/ml by agar plate diffusion technique; settings: read-out: IZ; method in brief: as §3
Aspergillus niger [9] = assay: Antimicrobial activity against Aspergillus niger at 100 ug/ml by paper disc method; settings: read-out: IZ; method in brief: as §2
Staphylococcus aureus [10] = assay: Antimicrobial activity against Staphylococcus aureus at 50 ug/ml by agar plate diffusion technique; settings: read-out: IZ; method in brief: as §3
Metaphire posthuma [11] = assay: Anthelmintic activity against Pheretima posthuma assessed as time taken for complete parasite paralysis at 0.2% w/v
Method in brief: (§4)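 Earthworms (Pheretima posthuma) exposed to test solutions at 0.1, 0.2 and 0.5% w/v; time in minutes to complete paralysis (worms motionless) recorded. Albendazole as standard. Mean of three determinations ± S.D.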

Metaphire posthuma [12] = assay: Anthelmintic activity against Pheretima posthuma assessed as time taken for parasite death at 0.2% w/v; method in brief: as §1
Staphylococcus aureus [13] = assay: Antimicrobial activity against Staphylococcus aureus at 25 ug/ml by agar plate diffusion technique; settings: read-out: IZ; method in brief: as §3
Pseudomonas aeruginosa [14] = assay: Antimicrobial activity against Pseudomonas aeruginosa at 100 ug/ml by agar plate diffusion technique; settings: read-out: IZ; method in brief: as §3
Metaphire posthuma [15] = assay: Anthelmintic activity against Pheretima posthuma assessed as time taken for complete parasite paralysis at 0.1% w/v; method in brief: as §4
Bacillus subtilis [16] = assay: Antimicrobial activity against Bacillus subtilis at 25 ug/ml by agar plate diffusion technique; settings: read-out: IZ; method in brief: as §3
Escherichia coli [17] = assay: Antimicrobial activity against Escherichia coli at 100 ug/ml by agar plate diffusion technique; settings: read-out: IZ; method in brief: as §3
Pseudomonas aeruginosa [18] = assay: Antimicrobial activity against Pseudomonas aeruginosa at 25 ug/ml by agar plate diffusion technique; settings: read-out: IZ; method in brief: as §3
Aspergillus niger [19] = assay: Antimicrobial activity against Aspergillus niger at 50 ug/ml by paper disc method; settings: read-out: IZ; method in brief: as §2
[20] = Antiinflammatory activity assessed as inhibition of albumin denaturation at 100 ug/ml by UV-visible spectrophotometry
Method in brief: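 Compounds dissolved in minimal DMF, diluted in PBS pH 7.4 (final DMF <2.5%). 1 mL test solution (100 µg/mL) plus 1 mL 1% albumin in PBS, 15 min at 27 ± 1 °C, then heated 10 min at 60 ± 1 °C. After cooling, turbidity read at 660 nm. % inhibition = [(Vt/Vc) − 1] × 100 against a no-drug control. Triplicate, averaged. Diclofenac standard.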

Escherichia coli [21] = assay: Antimicrobial activity against Escherichia coli at 50 ug/ml by agar plate diffusion technique; settings: read-out: IZ; method in brief: as §3
[22] = Antioxidant activity assessed as potassium ferricyanide ion reducing power after 20 mins
Method in brief: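 Oyaizu method. Samples or ascorbic acid in DMF (12.5–100 µg/mL) mixed with 0.2 M phosphate buffer pH 6.6 and 1% potassium ferricyanide, 20 min at 50 °C. 10% TCA added, centrifuged. Supernatant mixed with water and 0.1% FeCl3, read at 700 nm. % = [(Vt/Vc) − 1] × 100. IC50 derived.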

Staphylococcus aureus [23] = assay: Antimicrobial activity against Staphylococcus aureus at 100 ug/ml by agar plate diffusion technique; settings: read-out: IZ; method in brief: as §3
[24] = Antioxidant activity assessed as hydrogen peroxide scavenging activity after 10 mins
Method in brief: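 H2O2 (20 mM) in PBS pH 7.4. 1 mL of sample or ascorbic acid in methanol (12.5–100 µg/mL) added to 2 mL H2O2 solution. A230 read after 10 min. % inhibition = [1 − (Vt/Vc)] × 100. Triplicate, averaged. IC50 derived from % inhibition across concentrations.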

Bacillus subtilis [25] = assay: Antimicrobial activity against Bacillus subtilis at 100 ug/ml by agar plate diffusion technique; settings: read-out: IZ; method in brief: as §3
Metaphire posthuma [26] = assay: Anthelmintic activity against Pheretima posthuma assessed as time taken for complete parasite paralysis at 0.5% w/v; method in brief: as §4
[27] = Antioxidant activity assessed as inhibition of lipid peroxidation using egg lecithin liposomes incubated for 1 hr
Method in brief: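 Egg lecithin (3 mg/mL, phosphate buffer pH 7.4) sonicated 10 min to form liposomes. Sample or ascorbic acid (12.5–100 µg/mL) added. Peroxidation induced with FeCl3 and L-ascorbic acid, 1 h at 37 °C. Stopped with HCl/TCA/TBA/BHA, boiled 15 min, centrifuged, supernatant read at 532 nm. Triplicate. % inhibition vs control. IC50 derived.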

Pseudomonas aeruginosa [28] = assay: Antimicrobial activity against Pseudomonas aeruginosa at 50 ug/ml by agar plate diffusion technique; settings: read-out: IZ; method in brief: as §3
[29] = Antioxidant activity assessed as nitric oxide radical scavenging activity after 150 mins
Method in brief: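 10 mM sodium nitroprusside (4 mL), PBS pH 7.4 (1 mL) and sample or ascorbic acid in DMSO (1 mL, 12.5–100 µg/mL), incubated 150 min at 25 °C. Nitrite detected with sulphanilic acid (5 min) then naphthylethylenediamine (30 min, diffused light). Read at […]. Triplicate. % inhibition = [1 − (Vt/Vc)] × 100. IC50 derived from it.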

SMILES	Time (Metaphire posthuma [1])	zone of inhibition at 25 µg/mL (Candida albicans [2])	Time (Metaphire posthuma [3])	zone of inhibition at 100 µg/mL (Candida albicans [4])	zone of inhibition at 25 µg/mL (Aspergillus niger [5])	zone of inhibition at 50 µg/mL (Bacillus subtilis [6])	zone of inhibition at 50 µg/mL (Candida albicans [7])	zone of inhibition at 25 µg/mL (Escherichia coli [8])	zone of inhibition at 100 µg/mL (Aspergillus niger [9])	zone of inhibition at 50 µg/mL (Staphylococcus aureus [10])	Time (Metaphire posthuma [11])	Time (Metaphire posthuma [12])	zone of inhibition at 25 µg/mL (Staphylococcus aureus [13])	zone of inhibition at 100 µg/mL (Pseudomonas aeruginosa [14])	Time (Metaphire posthuma [15])	zone of inhibition at 25 µg/mL (Bacillus subtilis [16])	zone of inhibition at 100 µg/mL (Escherichia coli [17])	zone of inhibition at 25 µg/mL (Pseudomonas aeruginosa [18])	zone of inhibition at 50 µg/mL (Aspergillus niger [19])	inhibition [20]	other results
Cn1c(NN)nc(-c2ccccc2F)c(C#N)c1=O	61.02 min	11.8 mm	68.45 min	19.2 mm	11.1 mm	15.7 mm	17 mm	9.85 mm	19.6 mm	17.3 mm	51.34 min	65.43 min	13.6 mm	15.4 mm	54.93 min	13.1 mm	15.3 mm	9 mm	14 mm	42.1%	zone of inhibition at 50 µg/mL (Escherichia coli [21]): 13.5 mm; IC50 [22]: 50 µg/mL (≈ 193 µM); zone of inhibition at 100 µg/mL (Staphylococcus aureus [23]): 22.2 mm; IC50 [24]: 49 µg/mL (≈ 189 µM); zone of inhibition at 100 µg/mL (Bacillus subtilis [25]): 21.6 mm; Time (Metaphire posthuma [26]): 48.77 min; IC50 [27]: 43 µg/mL (≈ 166 µM); zone of inhibition at 50 µg/mL (Pseudomonas aeruginosa [28]): 13.8 mm; IC50 [29]: 60 µg/mL (≈ 231 µM)
Cn1c(NN)nc(-c2ccc(Cl)cc2)c(C#N)c1=O	42.54 min	12.8 mm	58.3 min	17.3 mm	14.6 mm	16 mm	15.7 mm	8.18 mm	21.4 mm	15.5 mm	40.13 min	46.45 min	11.2 mm	14.9 mm	42.1 min	10.2 mm	12.4 mm	7.64 mm	16.8 mm	61.2%	zone of inhibition at 50 µg/mL (Escherichia coli [21]): 10.9 mm; IC50 [22]: 44 µg/mL (≈ 160 µM); zone of inhibition at 100 µg/mL (Staphylococcus aureus [23]): 20.6 mm; IC50 [24]: 41 µg/mL (≈ 149 µM); zone of inhibition at 100 µg/mL (Bacillus subtilis [25]): 24.1 mm; Time (Metaphire posthuma [26]): 37.67 min; IC50 [27]: 46 µg/mL (≈ 167 µM); zone of inhibition at 50 µg/mL (Pseudomonas aeruginosa [28]): 10.2 mm; IC50 [29]: 59 µg/mL (≈ 214 µM)
CCOC(=O)c1cnn(-c2nc(-c3ccccc3O)c(C#N)c(=O)n2C)c1N	47.23 min	10.6 mm	55.2 min	15.5 mm	9.21 mm	14.2 mm	14.5 mm	13.5 mm	18.1 mm	17.4 mm	40.03 min	49.54 min	12.3 mm	21.1 mm	43.09 min	13.9 mm	24.4 mm	10.2 mm	12.6 mm	54.4%	zone of inhibition at 50 µg/mL (Escherichia coli [21]): 17.3 mm; IC50 [22]: 48 µg/mL (≈ 126 µM); zone of inhibition at 100 µg/mL (Staphylococcus aureus [23]): 22.8 mm; IC50 [24]: 58 µg/mL (≈ 152 µM); zone of inhibition at 100 µg/mL (Bacillus subtilis [25]): 23.1 mm; Time (Metaphire posthuma [26]): 38.52 min; IC50 [27]: 57 µg/mL (≈ 150 µM); zone of inhibition at 50 µg/mL (Pseudomonas aeruginosa [28]): 15 mm; IC50 [29]: 64 µg/mL (≈ 168 µM)
CCOC(=O)c1cnn(-c2nc(-c3ccco3)c(C#N)c(=O)n2C)c1N	54.82 min	10.9 mm	58.76 min	18 mm	10.1 mm	14.1 mm	12.3 mm	13 mm	20.4 mm	14.1 mm	42.22 min	55.23 min	10.9 mm	19.9 mm	47.26 min	12.9 mm	18 mm	9.19 mm	13.1 mm	42.2%	zone of inhibition at 50 µg/mL (Escherichia coli [21]): 14.2 mm; IC50 [22]: 91 µg/mL (≈ 257 µM); zone of inhibition at 100 µg/mL (Staphylococcus aureus [23]): 17.7 mm; IC50 [24]: 104 µg/mL (≈ 294 µM); zone of inhibition at 100 µg/mL (Bacillus subtilis [25]): 18.3 mm; Time (Metaphire posthuma [26]): 45.98 min; IC50 [27]: 116 µg/mL (≈ 327 µM); zone of inhibition at 50 µg/mL (Pseudomonas aeruginosa [28]): 12.1 mm; IC50 [29]: 108 µg/mL (≈ 305 µM)
CCOC(=O)c1cnn(-c2nc(-c3cccc(O)c3O)c(C#N)c(=O)n2C)c1N	60.74 min	10.4 mm	70.56 min	17.7 mm	9.48 mm	15.1 mm	13.3 mm	13.1 mm	17.2 mm	16.1 mm	65.54 min	75.78 min	12.7 mm	20.3 mm	60.22 min	14.4 mm	22.9 mm	10.3 mm	11.7 mm	57.6%	zone of inhibition at 50 µg/mL (Escherichia coli [21]): 16 mm; IC50 [22]: 41 µg/mL (≈ 103 µM); zone of inhibition at 100 µg/mL (Staphylococcus aureus [23]): 20.3 mm; IC50 [24]: 53 µg/mL (≈ 134 µM); zone of inhibition at 100 µg/mL (Bacillus subtilis [25]): 21.8 mm; Time (Metaphire posthuma [26]): 53.34 min; IC50 [27]: 49 µg/mL (≈ 124 µM); zone of inhibition at 50 µg/mL (Pseudomonas aeruginosa [28]): 12.8 mm; IC50 [29]: 58 µg/mL (≈ 146 µM)
CCOC(=O)c1cnn(-c2nc(-c3ccc(OC)cc3)c(C#N)c(=O)n2C)c1N	57.93 min	9.62 mm	67.41 min	19.8 mm	11.6 mm	14 mm	12.6 mm	10.5 mm	20.7 mm	15.1 mm	49.46 min	63.37 min	10.1 mm	16.1 mm	52.09 min	10.2 mm	17.4 mm	8.21 mm	13 mm	13.6%	zone of inhibition at 50 µg/mL (Escherichia coli [21]): 14.7 mm; IC50 [22]: 59 µg/mL (≈ 150 µM); zone of inhibition at 100 µg/mL (Staphylococcus aureus [23]): 18.6 mm; IC50 [24]: 74 µg/mL (≈ 188 µM); zone of inhibition at 100 µg/mL (Bacillus subtilis [25]): 18.1 mm; Time (Metaphire posthuma [26]): 45.02 min; IC50 [27]: 68 µg/mL (≈ 172 µM); zone of inhibition at 50 µg/mL (Pseudomonas aeruginosa [28]): 10.2 mm; IC50 [29]: 79 µg/mL (≈ 200 µM)
